Assay results from ChEMBL document CHEMBL4513216, “Probing the Open Global Health Chemical Diversity Library for Multistage-Active Starting Points for Next-Generation Antimalarials” (ACS Infect Dis, 2020).

Assay: Toxicity liver stage against HepG2, at 10uM
Type: cell-based
Set-up: test concentration 10 uM, cell line HepG2-A16-CD81EGFP
Details: human, HepG2-A16-CD81EGFP cells; read-out: INHIBITION
Summary of the method: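 Uninfected HepG2-A16-CD81EGFP cells, 3 × 10^3 per well, 1536-well, plated on prespotted compound at 10 μM final, parasite-free screening media added to match infected plates; puromycin 10 μM positive, DMSO 0.5% negative; run in parallel with 48 h PbLuc assay at 37 °C, 5% CO2; viability by CellTiter-Glo luminescence, normalized to controls.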

Compound	cytotoxicity at 10 µM [%]
CNC(=O)c1nc(CC(=O)Nc2cccc(C(F)(F)F)c2)no1	-6.96
Cc1nn(-c2ccc(C(=O)O)cc2)c2c1C(C(C)C)SCC(=O)N2 (stereo not drawn)	-3.58
Cc1ccc(S(=O)(=O)NCCNc2cc(-n3cccc3)ncn2)c(C)c1	-0.817
CCN1C(=O)CCC12CCN(S(=O)(=O)c1ccccc1)CC2	-4.9
CC(C)C(=O)NC1COC2(CCN(C(=O)c3cccnc3)CC2)C1 (stereo not drawn)	4.26
Cn1cccc1C(=O)N1C[C@H]2CN(Cc3cccnc3)C[C@H]2C1	3.94
O=C(C1CCOCC1)N1CC[C@@H](O)[C@@H]1Cc1ccncc1	-2.36
CCN(C(=O)c1nc2c(s1)CCCN2Cc1ccccc1)C(C)C	14.2
Cc1nc(CNCC2COCc3c(-c4ccoc4)nnn3C2)cs1 (stereo not drawn)	8.22
Cc1cc(NCCO)nc(N2CCCC2)c1C#N	-7.02
CCOC(=O)Cn1cccc(S(=O)(=O)N2CCCC2)c1=O	13.4
Cc1n[nH]c2c1C(c1cnn(C)c1)SCC(=O)N2 (stereo not drawn)	7.7
CN1C(=O)C(C)(C)COc2cc(NS(=O)(=O)Cc3ccccc3)ccc21	-7.79
CN(C)C(=O)N1CCc2c(nnn2C)C1COCc1ccccc1 (stereo not drawn)	-8.39
COc1ccc(S(=O)(=O)N2CCOC(C)(C(N)=O)C2)cc1 (stereo not drawn)	5.49
O=C(C1CC1)N1CCCC(C2=Nc3ccccc3S(=O)(=O)N2)C1 (stereo not drawn)	-1.45
CCn1c(SC)nnc1C1CCN(C(=O)N2CCCC2)CC1	-0.78
CS(=O)(=O)N1CC(c2ccnc(Nc3ccccn3)n2)C1	13.8
CS(=O)(=O)c1cncnc1C1CCCN(C(=O)NCc2ccccc2)C1 (stereo not drawn)	-0.375
Fc1ccccc1Oc1nccnc1C1CCCN(C2CCOCC2)C1 (stereo not drawn)	-9.4
c1c[nH]c(CN2CCCC(Cc3ccc(NC4CCCC4)nn3)C2)n1 (stereo not drawn)	-3.95
Cc1ccc(CN(C)C(=O)c2cc3c(c(S(N)(=O)=O)c2)CCC3)o1	-52.5
COCCN(CCOC)c1ncc(C#N)cc1Cl	2.8

Compound	cytotoxicity at 10 µM [%]
CC(O)CCN(C)C(=O)Nc1cccc(F)c1 (stereo not drawn)	-6.16
COc1ccc(CN2CCCC(n3cccn3)C2)c(Cl)c1OC (stereo not drawn)	4.48
CSC(C)C(=O)Nc1ccnn1-c1ccccc1C (stereo not drawn)	-12.5
Cc1ccc(CN(C)C(=O)NCC(C)(C)S(C)(=O)=O)s1	15.6
CCCN(C(=O)CN1CCN(CC(C)O)CC1)C1=CCCCC1 (stereo not drawn)	4.13
CC(CNC(=O)NCc1ccoc1)N1CCc2sccc2C1 (stereo not drawn)	-4.8
CN(CC(=O)NCC(CCO)c1ccccc1)C(=O)OC(C)(C)C (stereo not drawn)	-6.58
CCc1[nH]c(C2(N)CCCCC2)nc(=O)c1C	7.61
OCCN(Cc1cccnc1)c1ccc(Cl)cn1	31.9
CS(=O)(=O)CCN1CCc2c(ncn2C2CC2)C1	-6.06
Cc1ccc(CNC(=O)C2CCN(C(=O)c3ccccc3)CC2)n1C	1.2
Brc1ccc(C2(NCc3noc(C4CC4)n3)CCC2)cc1	13.3
CC(=O)N(C)CC(=O)NC1(c2ccc(Cl)c(Cl)c2)CC1	-5.57
Cc1nn(CCO)c(C)c1CNC1CCc2c(F)cccc21 (stereo not drawn)	4.59
CCN(CC)S(=O)(=O)N1CCCC1CC(=O)c1cccs1 (stereo not drawn)	3.62
CNC(=O)N1CCCCC1CCNS(C)(=O)=O (stereo not drawn)	-3.41
COc1ccc(C)cc1CC(=O)NC1(C#N)CCOCC1	6.18
CCC(C)C(=O)NCCCn1nc(C)cc1C (stereo not drawn)	0.0879
c1cncc(CN(Cc2ccc3c(c2)OCCO3)CC2CCCO2)c1 (stereo not drawn)	1.22
CC(C)C(=O)NCCNC(=O)C(C)OCC(F)(F)F (stereo not drawn)	-5.56
O=C(NCC(O)c1ccccc1C(F)(F)F)c1cccnc1 (stereo not drawn)	-2.9
Cc1cccn2cc(CN3CCCC(c4ccn[nH]4)C3)nc12 (stereo not drawn)	-5.95
CC(C)COC(C)C(=O)N1CCCCCC1 (stereo not drawn)	1.31

Compound	cytotoxicity at 10 µM [%]
OCCOc1cc(F)ccc1NCc1nc(-c2ccoc2)no1	-46.9
CS(=O)(=O)CCNCc1ccc(OCc2cscn2)cc1	-136
O=C1CN(C(=O)C2CCCOC2)CCN1Cc1ccc(Cl)cc1 (stereo not drawn)	-152
CC(C)CCN(C)C(=O)c1cnc2c(cnn2CC(C)C)c1	-0.0554
CC(C)c1cc(C(=O)NCC(O)C2CCOCC2)nn1C(C)(C)C (stereo not drawn)	-9.55
O=C(COCC1CC1)Nc1ncccc1I	22.5
CCOc1ncccc1NC(=O)N1CCC(n2cncn2)CC1	6.64
FC(F)(F)c1cccc(C2(CNCc3cc[nH]c3)CCOCC2)c1	-6.76
Cc1cnn(CCNCCCOc2ccc(C#N)cc2)c1	-0.222
COc1cc(C(=O)N(Cc2ccco2)C2CC2)cc2c1OCCO2	2.35
Cc1cnccc1N1CCCN(C(=O)CCCn2ccnc2C)CC1	-5.39
O=C(Nc1nc(-c2ccccc2)ns1)N1CCN(C(=O)C2CC2)CC1	-150
Cc1ccccc1C(CNc1ncnc2c1CCNC2)N(C)C (stereo not drawn)	5.31
CCC[C@@H]1CN(C(=O)c2cc(-c3cccs3)n(C)n2)C[C@H]1N(C)C	-1.84
CN(C)C(C(=O)NCCSc1ncn[nH]1)c1cccc(F)c1 (stereo not drawn)	-1.64
COc1cccc(-n2c(SCC(=O)O)nnc2-c2cn[nH]c2)c1	-6.76
Cc1ncsc1CCC(=O)N1CCCC1c1cccnc1 (stereo not drawn)	13.4
O=C(O)c1cn(CC2CCCN(c3nccc4occc34)C2)nn1 (stereo not drawn)	-5.17
CS(=O)(=O)NCc1cc2n(n1)CCCN(Cc1cc3ccccc3o1)C2	0.403
Cn1c(Cn2cccn2)nnc1C1CCN(Cc2cccnc2)CC1	6.01
Cn1cccc1C(=O)N1CCCC(Cn2cc(CO)nn2)C1 (stereo not drawn)	1.85
CC(C)CN1CCn2nc(CNc3ncnc4[nH]ccc34)cc2C1	-0.531
CN(C)c1nc2c(c(N3CCc4c(c(CO)nn4C)C3)n1)CCNC2	-5.72

Compound	cytotoxicity at 10 µM [%]
COc1cc(NCc2ccccc2-n2cncn2)nc(N)n1	-11
Cc1nc(C)n(CCCn2ccnc2-c2cc3n(n2)CCCNC3)n1	3.71
O=C(CCc1cn[nH]c1)N1C[C@H](CO)C[C@H](CN2CCOCC2)C1	2.72
COCCc1noc(-c2ccc(N[C@H]3CCCCNC3=O)nc2)n1	6.9
COCCC1(CO)CCCN(C(=O)c2cc(Cl)ccc2F)C1 (stereo not drawn)	4.36
CCN1CCC(CC(=O)N[C@H](C(=O)O)c2cccc(F)c2F)CC1	-2.62
Cc1cnccc1CN(C)C(=O)c1cccc(CCC(C)(C)O)c1	-3.55
Cc1nc(NCCSc2nnc(C)s2)c2cccnc2n1	-0.125
Cc1ccc(F)cc1CC(=O)N(CCN1CCOCC1)Cc1ccco1	-3.91
C[C@@H]1CN(C2CCN(c3ccccc3)CC2)CC[C@@]1(O)C1CCOCC1	-10.6
COCCCC1(CO)CCCN(CCS(C)(=O)=O)C1 (stereo not drawn)	-16
c1cc(NC2CC3(CCN(Cc4cc[nH]n4)C3)C2)ncn1 (stereo not drawn)	-4.71
CCc1ccc(C(=O)N2CCCCC2Cn2cccn2)o1 (stereo not drawn)	-6.8
N#CCCN(C(=O)CN1CCCC1c1ccsc1)c1ccccc1 (stereo not drawn)	-8.42
CN1CCOC(CN(C(=O)COc2ccccc2)c2nccs2)C1 (stereo not drawn)	-8.18
Cc1nn(C)c(C)c1C1CCCN1Cc1nc(-c2cccs2)no1 (stereo not drawn)	-9.43
Cc1nc(C)n(CC2CCCN(Cc3cc(C#N)ccc3F)C2)n1 (stereo not drawn)	-18.3
CNc1cc(N2CCCC2CNCc2cscn2)ncn1 (stereo not drawn)	-0.426
Cc1noc(CCCC(=O)NC(C)c2ccc(Cl)s2)n1 (stereo not drawn)	-9.48
N#Cc1ccccc1N1CCCN(C(=O)CCc2ccco2)CC1	-8.48
CN(C)c1cc(CNC(=O)c2cc(F)ccc2F)ccn1	-8.35
CN(Cc1nnc2n1CCC2)C(=O)c1ccc2c(c1)OCCO2	-17.8
Cc1ccc(-c2ncc(C(=O)NS(C)(=O)=O)s2)c(C)c1	-8.91

Compound	cytotoxicity at 10 µM [%]
COC(=O)c1cc(C(=O)N2CCOCC2(C)C)n(-c2ccccc2)n1	-10.2
O=C(Cn1cnnn1)N1CCCCC1Cn1cccn1 (stereo not drawn)	-9.24
CCCc1noc(CCC(=O)N2CCCC2c2ccsc2)n1 (stereo not drawn)	-11
CC(NC(=O)N1CCN(c2ccccc2)CC1)c1nncn1C (stereo not drawn)	2.36
Cc1nn(C)c(Cl)c1C1CCCN1C(=O)c1nccnc1N (stereo not drawn)	-6.9
O=C(NCc1ccc(-n2cncn2)nc1)c1ccc2c(c1)CCO2	-10.2
O=C(NCC1CCCO1)c1cc(-c2ccncc2)c2cnccc2n1 (stereo not drawn)	1.05
O=C(Nc1cccc(F)c1)C1=NOC2(CCNCC2)C1	5.19
O=C(Nc1cccnc1)[C@@H]1C[C@H]2OCC[C@H]2N(Cc2ccsc2)C1	2.88
COc1ccc(-c2cc(C3CCCNC3)ccn2)cc1 (stereo not drawn)	0.288
O=C(Cc1cccs1)N1CCn2cc(Cn3cccn3)nc2C1	-77.9
COCC(=O)NC1CC2(CCN(CC3CC3)CC2)Oc2ccccc21 (stereo not drawn)	-2.6
O=C(C1CCCCC1)N1CCCC2(CCN(c3cnccn3)CC2)C1	6.59
CC(C)c1nc(-c2cc(C(=O)NCCN(C)C)c3ccccn23)cs1	4.77
Cc1nc(CN2CCC3(CCCN(C(=O)c4cnccn4)C3)C2)cs1 (stereo not drawn)	-147
Cc1noc([C@@H]2CC[C@@H]3[C@@H](CCN3S(=O)(=O)c3cccnc3)O2)n1	-13.1
CCN1CC2(CC1=O)CN(Cc1cnn(C)c1)CCN(C(C)=O)C2 (stereo not drawn)	-12.5
COCC(=O)N1CCCn2c(CN3CCOCC3)nnc2C1	-131
Cc1ccccc1C(=O)N1C[C@@H]2OCCN(c3ncccn3)[C@@H]2C1	29.5
c1csc(CN2C[C@@H](n3cccn3)[C@H]3OCCC[C@H]32)c1	1.63
CN1CC[C@]2(CN(Cc3nccs3)C[C@H]2c2ccccc2)C1=O	10.8
